Assay results published in ChEMBL document CHEMBL4699416, “Allocolchicinoids bearing a Michael acceptor fragment for possible irreversible binding of tubulin” (RSC Med Chem, 2020).
Calls of active or inactive are those of the source. No cut-off for these calls is given here.

Columns and labels:
HEK293 = assay: Cytotoxicity against human HEK293 cells assessed as inhibition of cell growth incubated for 72 hrs by MTT assay; assay type: functional, cell-based; conditions: HEK293, 72 h
In short: (§1)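 Cells in DMEM with 10% FCS, seeded 24 h before assay at 3 × 10^5 cells per mL and incubated overnight. DMSO stocks (20 mM) diluted to 20 μM–0.1 nM and added to cells for 72 h, with untreated controls. MTT added for the last 6 h, formazan dissolved in DMSO, OD read at 540 nm.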

BXPC-3 = assay: Cytotoxicity against human BxPC-3 cells assessed as inhibition of cell growth incubated for 72 hrs by MTT assay; assay type: functional, cell-based; conditions: BXPC-3, 72 h; in short: as §1
COLO357 [1] = assay: Cytotoxicity against human COLO-357 cells assessed as inhibition of cell growth incubated for 72 hrs by MTT assay; assay type: functional, cell-based; conditions: COLO357, 72 h; in short: as §1
HaCaT = assay: Cytotoxicity against human HaCaT cells assessed as inhibition of cell growth incubated for 72 hrs by MTT assay; assay type: functional, cell-based; in short: as §1
[2] = Toxicity in iv dosed C57BL/6 mouse assessed as lethal dose measured after 24 hrs; assay type: organism-based; conditions: in vivo
In short: (§2)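 Acute toxicity in C57BL/6 mice, 6–8 weeks old, 10 per group. Each mouse got one intravenous dose of 4, 7, 10 or 13 mg kg–1. The dose range was set in preliminary experiments. Signs of toxicity (ruffled fur, poor mobility, lower body temperature) and lethality were recorded at 24 h and 48 h after injection. Survivors at 48 h were followed for 1 week. LD50 and LD100 were derived.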

[3] = Inhibition of lamb brain tubulin polymerization assessed as reduction in microtubule formation incubated for 40 mins by spectrophotometric analysis; assay type: tissue-based, Ovis aries
COLO357 [4] = assay: Induction of mitotic arrest in human COLO357 cells assessed as disruption of mitotic spindle arrangement at 5 uM incubated for 72 hrs by immunofluorescence based confocal microscopic analysis; assay type: functional, cell-based
In short: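 COLO-357 cells (10^5 per coverslip) grown overnight, then exposed to 5 μM in complete medium for 72 h. Fixed in 1% paraformaldehyde and permeabilized with 0.1% Triton X100 in PBS. Stained with anti-β-tubulin antibody and AlexaFluor555 anti-mouse IgG, nuclei with Hoechst 33342, then imaged by confocal microscopy.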

[5] = Induction of cell cycle arrest in […] L929 cells assessed as G2/M phase at 5 uM incubated for 72 hrs by propidium iodide staining based flow cytometry analysis (reference value: 8 %); assay type: functional
[6] = Induction of apoptosis in […] L929 cells at 5 uM incubated for 72 hrs by propidium iodide staining based flow cytometry analysis (reference value: 1.2 %); assay type: functional
[7] = Induction of cell cycle arrest in […] L929 cells assessed as G1 phase at 5 uM incubated for 72 hrs by propidium iodide staining based flow cytometry analysis (reference value: 91 %); assay type: functional
COLO357 [8] = assay: Induction of apoptosis in human COLO357 cells at 5 uM incubated for 72 hrs by propidium iodide staining based flow cytometry analysis (reference value: 0.3 %); assay type: functional
COLO357 [9] = assay: Induction of cell cycle arrest in human COLO357 cells assessed as G2/M phase at 5 uM incubated for 72 hrs by propidium iodide staining based flow cytometry analysis (reference value: 7.2 %); assay type: functional
[10] = Toxicity in iv dosed C57BL/6 mouse assessed as lethal dose measured after 40 to 48 hrs; assay type: organism-based; conditions: in vivo, time 40-48 hrs; for LD50: C57BL/6, mouse; for LD100: mouse; in short: as §2
COLO357 [11] = assay: Induction of cell cycle arrest in human COLO357 cells assessed as G1 phase at 5 uM incubated for 72 hrs by propidium iodide staining based flow cytometry analysis (reference value: 91.1 %); assay type: functional

Structure (SMILES): COC(=O)c1ccc2c(c1)[C@@H](NC(=O)CNC(=O)C=C(C)C)CCc1cc(OC)c(OC)c(OC)c1-2
- IC50 (HEK293): 16 nM
- IC50 (BXPC-3): 16 nM
- IC50 (COLO357 [1]): 80 nM
- IC50 (HaCaT): 16 nM

Structure (SMILES): COC(=O)c1ccc2c(c1)[C@@H](NC(=O)CNC(=O)/C=C/C(F)(F)F)CCc1cc(OC)c(OC)c(OC)c1-2
- IC50 (HEK293): 80 nM
- IC50 (BXPC-3): 16 nM
- IC50 (COLO357 [1]): 80 nM
- IC50 (HaCaT): 16 nM

Structure (SMILES): C/C=C/C=C/C(=O)NCC(=O)N[C@H]1CCc2cc(OC)c(OC)c(OC)c2-c2cc3cc(CO)oc3cc21
- IC50 (HEK293): 400 nM
- IC50 (BXPC-3): 400 nM
- IC50 (COLO357 [1]): 400 nM
- IC50 (HaCaT): 400 nM

Structure (SMILES): C/C=C/C(=O)NCC(=O)N[C@H]1CCc2cc(OC)c(OC)c(OC)c2-c2ccc(C(=O)OC)cc21
- IC50 (HEK293): 80 nM
- IC50 (BXPC-3): 80 nM
- IC50 (COLO357 [1]): 80 nM
- IC50 (HaCaT): 80 nM

Structure (SMILES): C=CC(=O)OCC(=O)N[C@H]1CCc2cc(OC)c(OC)c(OC)c2-c2ccc(C(=O)OC)cc21
- IC50 (HEK293): 16 nM
- IC50 (BXPC-3): 16 nM
- IC50 (COLO357 [1]): 16 nM
- IC50 (HaCaT): 16 nM

Structure (SMILES): C=CC(=O)NCC(=O)N[C@H]1CCc2cc(OC)c(OC)c(OC)c2-c2ccc(C(=O)OC)cc21
- IC50 (HEK293): 400 nM
- IC50 (BXPC-3): 80 nM
- IC50 (COLO357 [1]): 400 nM
- IC50 (HaCaT): 80 nM

Structure (SMILES): COC(=O)c1ccc2c(c1)[C@@H](NC(=O)COC(=O)/C=C/C(F)(F)F)CCc1cc(OC)c(OC)c(OC)c1-2
- IC50 (HEK293): 16 nM
- IC50 (BXPC-3): 16 nM
- IC50 (COLO357 [1]): 16 nM
- IC50 (HaCaT): 16 nM

Structure (SMILES): C/C=C/C=C/C(=O)OCC(=O)N[C@H]1CCc2cc(OC)c(OC)c(OC)c2-c2cc3cc(COC(C)=O)oc3cc21
- IC50 (HEK293): 3 nM
- IC50 (BXPC-3): 16 nM
- IC50 (COLO357 [1]): 16 nM
- IC50 (HaCaT): 0.6 nM

Structure (SMILES): C/C=C/C=C/C(=O)NCC(=O)N[C@H]1CCc2cc(OC)c(OC)c(OC)c2-c2ccc(C(=O)OC)cc21
- IC50 (HEK293): 16 nM
- IC50 (BXPC-3): 3 nM
- IC50 (COLO357 [1]): 16 nM
- IC50 (HaCaT): 3 nM

Structure (SMILES): C/C=C/C=C/C(=O)OCC(=O)N[C@H]1CCc2cc(OC)c(OC)c(OC)c2-c2ccc(C(=O)OC)cc21
- IC50 (HEK293): 3 nM
- LD50 at 24 h ([2]; C57BL/6, mouse): 6.1 mg/kg
- LD100 ([2]; mouse, 24 h): 8.4 mg/kg
- IC50 [3]: 6780 nM
- Activity (COLO357 [4]): Active
- Activity [5]: 61%
- IC50 (BXPC-3): 3 nM
- IC50 (COLO357 [1]): 3 nM
- IC50 (HaCaT): 0.6 nM
- Activity [6]: 5.6%
- Activity [7]: 40%

Structure (SMILES): COc1cc2c(c(OC)c1OC)-c1ccc(OC)c(=O)cc1[C@@H](NC(C)=O)CC2 [COLCHICINE]
- IC50 (HEK293): 16 nM
- Activity (COLO357 [8]): 10%
- Activity (COLO357 [4]): Active
- Activity [5]: 74%
- IC50 (BXPC-3): 16 nM
- IC50 (COLO357 [1]): 16 nM
- Activity (COLO357 [9]): 61%
- LD50 [10]: 8.5 mg/kg
- LD100 [10]: 10.9 mg/kg
- IC50 (HaCaT): 3 nM
- Activity [6]: 3%
- Activity (COLO357 [11]): 33%
- Activity [7]: 30%

Structure (SMILES): C/C=C/C(=O)OCC(=O)N[C@H]1CCc2cc(OC)c(OC)c(OC)c2-c2ccc(C(=O)OC)cc21
- IC50 (HEK293): 3 nM
- Activity (COLO357 [8]): 9.3%
- Activity (COLO357 [4]): Active
- IC50 (BXPC-3): 16 nM
- IC50 (COLO357 [1]): 16 nM
- Activity (COLO357 [9]): 60%
- LD50 [10]: 6.5 mg/kg
- LD100 [10]: 9.8 mg/kg
- IC50 (HaCaT): 3 nM
- Activity (COLO357 [11]): 32%

Structure (SMILES): COC(=O)c1ccc2c(c1)[C@@H](NC(=O)COC(=O)C=C(C)C)CCc1cc(OC)c(OC)c(OC)c1-2
- IC50 (HEK293): 16 nM
- IC50 (BXPC-3): 3 nM
- IC50 (COLO357 [1]): 16 nM
- IC50 (HaCaT): 3 nM

Structure (SMILES): COC(=O)c1ccc2c(c1)[C@@H](NC(=O)COC(=O)CC(C)SC[C@@H](NC(C)=O)C(=O)OC)CCc1cc(OC)c(OC)c(OC)c1-2 (mixture of isomers)
- IC50 (HEK293): 16 nM
- IC50 (BXPC-3): 16 nM
- IC50 (COLO357 [1]): 80 nM
- IC50 (HaCaT): 16 nM
